Reference: article PMC8336959 (Science Advances, 2021)
One block for each compound: values may come before it. Square brackets hold non-standard residues; d marks the D form. Ends that are not written are not given here. pY = N[C@@H](Cc1ccc(OP(=O)(O)O)cc1)C(=O)O

Tests used:
GRB2-SH2 domain = GRB2-SH2 domain (Homo sapiens, UniProt P62993); assay: MST binding of synthetic peptides to Atto488-labeled GRB2-SH2 domain; conditions: synthetic peptide
[1] = test system: human MRE11 (residues 1 to 411); assay: MST binding of Atto488-labeled GRB2; conditions: bacterially expressed purified proteins
[2] = Sulforhodamine B assay of olaparib-induced cytotoxicity, control cells; assay type: cell-based; conditions: human, control (WT) HeLa cells
Method in brief: (§1)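 HeLa cells kept in RPMI 1640 with 10% FBS at 10% CO2. Knockout made by CRISPR-Cas9 gRNA delivered by lentivirus, with puromycin or blasticidin selection; clones checked by Western blot and pooled. Stable reconstitution with wild-type or K109R Strep-tagged GRB2. Cytotoxicity of PARP inhibitor read by sulforhodamine B staining. IC50 taken from the concentration–response data.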

[3] = Sulforhodamine B assay of olaparib-induced cytotoxicity, GRB2-KO cells; assay type: cell-based, human; conditions: human, GRB2-KO HeLa cells
GRB2-KO HeLa cells [4] = assay: as above; assay type: cell-based, human; conditions: Sulforhodamine B assay, ratio of IC50 WT vs GRB2-KO
[5] = Sulforhodamine B assay of olaparib-induced cytotoxicity, KO + GRB2 cells; assay type: cell-based; conditions: human, GRB2-KO HeLa cells reconstituted with WT GRB2
Method in brief: as §1

[6] = Sulforhodamine B assay of olaparib-induced cytotoxicity, KO + K109R cells; assay type: cell-based; conditions: human, GRB2-KO HeLa cells reconstituted with K109R mutant GRB2
Method in brief: as §1

control (WT) HeLa cells = assay: Annexin V/PI staining assay, control cells; assay type: cell-based, human; conditions: FACS, 50 μM olaparib for 72 hours, triplicate
GRB2-KO HeLa cells [7] = assay: Annexin V/PI staining assay, GRB2-KO cells; assay type: cell-based, human; conditions: FACS, 50 μM olaparib for 72 hours, triplicate
Method in brief: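 HeLa cells (GRB2-knockout and comparison lines) grown in RPMI 1640 with 10% FBS at 10% CO2. Cells treated 72 h with DMSO or 50 μM PARP inhibitor, then trypsinized, washed and resuspended in annexin-binding buffer. Labelled with annexin V–Alexa Fluor 647 plus PI for 15 min at room temperature in the dark. Annexin V- and PI-positive fractions scored by flow cytometry against the DMSO control. Triplicate.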

[8] = test system: GRB2-KO HeLa cells reconstituted with ^K109RGRB2; assay: Annexin V/PI staining assay, KO + K109R cells; assay type: cell-based, human; conditions: FACS, 50 μM olaparib for 72 hours, compared with GRB2-KO

GRB2-SH2 domain, sequence (P62993 60-152 limits assumed): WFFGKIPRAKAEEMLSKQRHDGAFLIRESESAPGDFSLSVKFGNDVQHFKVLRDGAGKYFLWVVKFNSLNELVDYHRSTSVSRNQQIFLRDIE

Compound: PWVN[pY]QDGNLN [WVNpYQDGNLN]
binding to GRB2-SH2 domain in words (GRB2-SH2 domain): limited impact

binding to GRB2-SH2 domain in words (GRB2-SH2 domain): failed to produce a binding isotherm
Compound: PSGGKKATQASQE(pY) [pY142 H2AX]

Compound: ^K109RGRB2: GRB2 lysine-109-to-arginine mutant, MRE11 nonbinding, generated by site-directed mutagenesis
MRE11 binding in words [1]: no binding

binding to GRB2-SH2 domain in words (GRB2-SH2 domain): failed to produce a binding isotherm
Compound: PSGGKKATQA(pS)QEY [pS139 H2AX]

Compound: O=C(c1cc(Cc2n[nH]c(=O)c3ccccc23)ccc1F)N1CCN(C(=O)C2CC2)CC1 [olaparib]
IC50 [2]: 124 ± 41 µM
IC50 [3]: 18 ± 2.9 µM
sensitivity of GRB2-KO cells relative to WT control cells (GRB2-KO HeLa cells [4]): seven
IC50 [5]: 164 ± 47 µM
IC50 [6]: 20 ± 3 µM
olaparib-induced apoptosis, share of cells (control (WT) HeLa cells): 20%
olaparib-induced apoptosis, share of cells (GRB2-KO HeLa cells [7]): 60%
olaparib-induced apoptosis, in words [8]: failed to rescue the phenotype
